Assay results as given in ChEMBL document CHEMBL1127495, “A recombinant human stromelysin catalytic domain identifying tryptophan derivatives as human stromelysin inhibitors” (J Med Chem, 1994).

Experiments:
Stromelysin-1 [1] = target: T1, Stromelysin-1 (Homo sapiens, UniProt P08254); test: (§1) Inhibition of recombinant stromelysin catalytic domain (SCD)
How it was run: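 E. coli-expressed human stromelysin catalytic domain (Phe-100 to Pro-273), expressed without propeptide so needing no activation, at 100 nM (10 nM for the hydroxamate peptide). A405 read over 3 min at room temperature.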

Stromelysin-1 [2] = target: T1, Stromelysin-1; test: In vitro inhibition of recombinant stromelysin catalytic domain.
Stromelysin-1 [3] = target: T1, Stromelysin-1; test: Inhibition of full length stromelysin isolated from cultured human cells (FLS).
Stromelysin-1 [4] = target: T1, Stromelysin-1; test: as §1; remark: listed apart in the source
Stromelysin-1 [5] = target: T1, Stromelysin-1; test: Inhibition of full length stromelysin isolated from cultured human cells (FLS)

T1 sequence (P08254 whole entry, the tested form may be a part): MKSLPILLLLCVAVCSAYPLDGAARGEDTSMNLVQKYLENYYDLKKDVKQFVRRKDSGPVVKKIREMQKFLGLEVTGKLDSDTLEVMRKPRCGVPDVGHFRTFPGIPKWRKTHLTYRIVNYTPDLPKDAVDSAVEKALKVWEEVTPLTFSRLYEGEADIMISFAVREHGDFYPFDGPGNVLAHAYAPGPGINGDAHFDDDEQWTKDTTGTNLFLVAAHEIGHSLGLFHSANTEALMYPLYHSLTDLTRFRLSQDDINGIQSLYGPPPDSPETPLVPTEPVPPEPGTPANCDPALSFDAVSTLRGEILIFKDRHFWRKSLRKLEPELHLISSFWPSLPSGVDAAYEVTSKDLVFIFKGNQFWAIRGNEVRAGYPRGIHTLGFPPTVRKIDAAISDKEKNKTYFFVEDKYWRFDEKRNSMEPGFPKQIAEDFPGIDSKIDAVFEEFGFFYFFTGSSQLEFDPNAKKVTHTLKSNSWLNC

| IC50 (Stromelysin-1 [2]) [µM] | Ki (Stromelysin-1 [4]) [µM] | SMILES | also measured |
| --- | --- | --- | --- |
| > 500 | – | NNC(=O)[C@H](Cc1ccc(O)cc1)NC(=O)OCc1ccccc1 | – |
| > 500 | – | O=C(N[C@H](Cc1ccccc1)C(=O)O)OCc1ccccc1 | IC50 (Stromelysin-1 [3]): > 500 µM |
| 102 | 84 | CC(C)(C)OC(=O)N[C@@H](Cc1c[nH]c2ccccc12)C(=O)ON1C(=O)CCC1=O | – |
| > 500 | – | NC(=O)[C@H](Cc1ccc(O)cc1)NC(=O)OCc1ccccc1 | – |
| 40 | 33 | O=C(N[C@@H](Cc1ccccc1)C(=O)O)OCc1ccccc1 | Ki (Stromelysin-1 [5]): 83 µM; IC50 (Stromelysin-1 [3]): 99 µM |
| 24 | 20 | O=C(N[C@@H](Cc1ccc(O)cc1)C(=O)O)OCc1ccccc1 | Ki (Stromelysin-1 [5]): 18 µM; IC50 (Stromelysin-1 [3]): 22 µM |
| 13 | 11 | O=C(N[C@@H](Cc1c[nH]c2ccccc12)C(=O)ON1C(=O)CCC1=O)OCc1ccccc1 | – |
| 500 | – | O=C(N[C@@H](Cc1c[nH]c2ccccc12)C(=O)O)OCC1c2ccccc2-c2ccccc21 | – |
| 145 | 120 | O=C(/C=C/c1ccco1)N[C@@H](Cc1c[nH]c2ccccc12)C(=O)O | – |
| 432 | 356 | O=C(N[C@H](Cc1ccc(O)cc1)C(=O)O)OCc1ccccc1 | Ki (Stromelysin-1 [5]): 377 µM; IC50 (Stromelysin-1 [3]): 450 µM |
| 10 | 8 | CC(C)(C)OC(=O)N[C@@H](Cc1c[nH]c2ccccc12)C(=O)O | – |

More lines, now with the values behind:

| SMILES | IC50 (Stromelysin-1 [2]) [µM] | Ki (Stromelysin-1 [4]) [µM] | also measured |
| --- | --- | --- | --- |
| CC(=O)N[C@H](Cc1c[nH]c2ccccc12)C(=O)O | – | – | IC50 (Stromelysin-1 [1]): < 500 µM |
| CC(C)(C)OC(=O)N[C@H](Cc1ccc(O)cc1)C(=O)O | > 500 | – | – |
| CC(C)(C)OC(=O)N[C@@H](Cc1ccc(O)cc1)C(=O)O | – | – | IC50 (Stromelysin-1 [1]): < 500 µM |
| O=C(N[C@@H](Cc1c[nH]c2ccccc12)C(=O)O)c1ccccc1 | – | – | IC50 (Stromelysin-1 [1]): < 500 µM |
| Cc1cc(C)c(S(=O)(=O)n2cc(C[C@H](NC(=O)OC(C)(C)C)C(=O)O)c3ccccc32)c(C)c1 | 63 | 52 | – |
| CC(=O)N[C@H](Cc1ccc(O)cc1)C(=O)O | > 500 | – | – |
| O=C(N[C@H](Cc1c[nH]c2ccccc12)C(=O)O)OCC1c2ccccc2-c2ccccc21 | – | – | IC50 (Stromelysin-1 [1]): < 500 µM |
| NC(=O)[C@H](Cc1c[nH]c2ccccc12)NC(=O)OCc1ccccc1 | – | – | IC50 (Stromelysin-1 [1]): < 500 µM |
| CC(=O)N[C@@H](Cc1ccc(O)cc1)C(=O)O [ACETYL TYROSINE] | > 500 | – | – |
| CC(C)(C)OC(=O)N[C@@H](Cc1cn(C=O)c2ccccc12)C(=O)O | 34 | 28 | – |
| N[C@@H](Cc1c[nH]c2ccccc12)C(=O)O [TRYPTOPHAN] | > 500 | – | – |
| CC(C)(C)OC(=O)N[C@H](Cc1c[nH]c2ccccc12)C(=O)O | – | – | IC50 (Stromelysin-1 [1]): < 500 µM |
| N[C@H](Cc1c[nH]c2ccccc12)C(=O)O [D-TRYPTOPHAN] | > 500 | – | – |
| CC(=O)N[C@@H](Cc1c[nH]c2ccccc12)C(=O)O [ACETYLTRYPTOPHAN] | – | – | IC50 (Stromelysin-1 [1]): < 500 µM |
